The results in this text go back to ChEMBL document CHEMBL4033777, “Next-Generation Hypoxic Cell Radiosensitizers: Nitroimidazole Alkylsulfonamides” (J Med Chem, 2018).

One may read the solubility as the dissolved amount per volume that the medium holds. A higher solubility goes with a readily soluble substance. As a reminder, the IC50 is the concentration at which inhibition is half-maximal. By Cmax is commonly meant the maximum level reached in the sampled fluid or tissue. Broadly, the Tmax is the time at which the peak concentration occurs.

≈ marks a conversion by molar mass, not a printed value.

Data set [1] is described as follows: Solubility of the compound in alphaMEM containing 5% FCS and 1% DMSO by HPLC analysis. In kind it is physicochemical. In outline: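 Saturated drug solutions were incubated at 37 °C in αMEM with 5% FCS and 1% DMSO. Dissolved drug was quantified by HPLC.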
Data set [2] has as its system HCT-116. Put plainly: Cytotoxicity against human HCT116 cells incubated for 4 hrs under anaerobic condition measured after 5 days by sulforhodamine B assay. In kind it is functional, cell-based. In outline:
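STR-authenticated, mycoplasma-free HCT116 cells in αMEM + 5% FCS were seeded at 700 cells/well and allowed 2 h to attach. Drug was added from DMSO stocks (<1% DMSO) in serial 3-fold dilutions for 4 h, oxic or anoxic (Pd-catalyst anaerobic chamber, medium pre-equilibrated ≥3 days). After washing, cells regrew for 5 days before SRB staining and IC50 determination.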

The subject of data set [3] is HCT-116. Kind of data set: Hypoxic cytotoxicity ratio of IC50 for human HCT116 cells under oxic condition to IC50 for human HCT116 cells under anoxic condition. In outline:
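HCT116 cells, 700 per well and attached 2 h, got a 4 h exposure to 3-fold serial dilutions (<1% DMSO) under air or in a Pd-catalyst anaerobic chamber with pre-equilibrated medium. Cells were washed, regrown 5 days, and stained with sulforhodamine B to give IC50. HCR = oxic IC50 / anoxic IC50.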

The test system of data set [4] is HCT-116. Put plainly: Hypoxia radiosensitization activity in human HCT116 cells assessed as survival ratio by measuring ratio of cell survival with 15 Gy radiation in absence to presence of compound at anoxic IC50 preincubated for 1 hr followed by 15 Gy irradiation measured after 10 days by methylene blue staining-based cell counting method. The class given is functional. Put shortly:
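Anoxic HCT116 cells were seeded at 10^5/well and treated at the anoxic IC50 concentration for 1 h at room temperature. They were irradiated with 15 Gy (60Co, ~2 Gy/min) in a sealed steel box, then plated clonogenically. Colonies of >50 cells were counted […]. SR15 = survival with radiation / survival with drug + radiation.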

In data set [5] the test system is HCT-116. Put plainly: Hypoxia radiosensitization activity in human HCT116 cells assessed as sensitizer enhancement ratio by measuring ratio of radiation dose for 1% survival in absence to presence of compound at 2.32 mM preincubated for 1 hr followed by irradiation measured after 10 days by methylene blue staining-based cell counting method. In kind it is functional.

Data set [6] deals with HCT-116. Put plainly: Hypoxia radiosensitization activity in human HCT116 cells assessed as sensitizer enhancement ratio by measuring ratio of radiation dose for 1% survival in absence to presence of compound at 2.32 mM preincubated for 1 hr followed by irradiation measured after 10 days by methylene blue staining-based cell counting method relative to misonidazole. In kind it is functional.

The subject of data set [7] is HCT-116. Put plainly: Hypoxia radiosensitization activity in human HCT116 cells assessed as survival ratio by measuring ratio of cell survival with radiation in absence to presence of compound at 2.32 mM preincubated for 1 hr followed by 6 to 29 Gy irradiation measured after 10 days by methylene blue staining-based cell counting method. In kind it is functional.
The test system of data set [8] is HCT-116. Put plainly: Hypoxia radiosensitization activity in human HCT116 cells assessed as survival ratio by measuring ratio of cell survival with radiation in absence to presence of compound at 2.32 mM preincubated for 1 hr followed by 6 to 29 Gy irradiation measured after 10 days by methylene blue staining-based cell counting method relative to misonidazole. The class given is functional.

Data set [9] deals with HCT-116. Put plainly: Cytotoxicity against human HCT116 cells at anoxic IC50 incubated for 1 hr at 21 degC by clonogenic survival assay. The following applies: hct-116, 1 h.
Data set [10] concerns HCT-116. Kind of data set: Hypoxia radiosensitization activity in human HCT116 cells assessed as sensitizer enhancement ratio by measuring ratio of radiation dose for 1% survival in absence to presence of compound at 5 mM preincubated for 1 hr followed by irradiation measured after 10 days by methylene blue staining-based cell counting method. The class given is functional.

Data set [11] deals with HCT-116. Kind of data set: Hypoxia radiosensitization activity in human HCT116 cells assessed as sensitizer enhancement ratio by measuring ratio of radiation dose for 1% survival in absence to presence of compound at 5 mM preincubated for 1 hr followed by irradiation measured after 10 days by methylene blue staining-based cell counting method relative to misonidazole. The class given is functional.

The test system of data set [12] is HCT-116. Kind of data set: Hypoxia radiosensitization activity in human HCT116 cells assessed as survival ratio by measuring ratio of cell survival with radiation in absence to presence of compound at 5 mM preincubated for 1 hr followed by 6 to 29 Gy irradiation measured after 10 days by methylene blue staining-based cell counting method. The class given is functional.

Data set [13] has as its system HCT-116. Put plainly: Hypoxia radiosensitization activity in human HCT116 cells assessed as survival ratio by measuring ratio of cell survival with radiation in absence to presence of compound at 5 mM preincubated for 1 hr followed by 6 to 29 Gy irradiation measured after 10 days by methylene blue staining-based cell counting method relative to misonidazole. The class given is functional.

Data set [14] deals with HCT-116. Kind of data set: Hypoxia radiosensitization activity in human HCT116 cells assessed as sensitizer enhancement ratio by measuring ratio of radiation dose for 1% survival in absence to presence of compound at 1 mM […] measured after 10 days by methylene blue staining-based cell counting method. In kind it is functional.
In data set [15] the test system is HCT-116. Kind of data set: Hypoxia radiosensitization activity in human HCT116 cells assessed as sensitizer enhancement ratio by measuring ratio of radiation dose for 1% survival in absence to presence of compound at 1 mM preincubated for 1 hr followed by irradiation measured after 10 days by methylene blue staining-based cell counting method relative to misonidazole. The class given is functional.

The test system of data set [16] is HCT-116. Kind of data set: Hypoxia radiosensitization activity in human HCT116 cells assessed as survival ratio by measuring ratio of cell survival with radiation in absence to presence of compound at 1 mM preincubated for 1 hr followed by 6 to 29 Gy irradiation measured after 10 days by methylene blue staining-based cell counting method. In kind it is functional.

Data set [17] concerns HCT-116. Kind of data set: Hypoxia radiosensitization activity in human HCT116 cells assessed as survival ratio by measuring ratio of cell survival with radiation in absence to presence of compound at 1 mM preincubated for 1 hr followed by 6 to 29 Gy irradiation measured after 10 days by methylene blue staining-based cell counting method relative to misonidazole. In kind it is functional.

Data set [18] deals with Mus musculus. Kind of data set: Drug level in NIH-III mouse assessed as maximum achievable dose at 10 ml/kg, iv. In kind it is ADME. The following applies: in vivo. In outline:
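Non-tumor-bearing female NIH-III mice (~20 g) received freshly prepared solutions i.v. at 10 mL/kg in 0.9% saline with 1% DMSO, or saline with 2 molar equivalents NaHCO3 for phosphate prodrugs. MAD was the maximum dose that dissolved in the injection volume.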

Another data set concerns Plasma. Put plainly: Cmax in plasma of NIH-III mouse xenografted with human HCT116 cells at 2.20 mmol/kg, iv administered as single dose by HPLC analysis. On the set-up: dose 2.2 mmol/kg, route intravenous. The following applies: in vivo. The class given is ADME, organism-based. In outline:
(§1)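 Female NIH-III mice bearing subcutaneous HCT116 xenografts (10^6 cells inoculated). At ca. 300 mm3 tumor size, a single i.v. dose was given at the MAD or 75% of the MTD. Vehicle was 0.9% saline with 1% DMSO, or saline with 2 molar equivalents NaHCO3 for phosphate prodrugs. Plasma and tumor were sampled at multiple times by cardiac puncture and excision, assayed by HPLC, and analysed noncompartmentally.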

Data set [19] is described as follows: Tmax in plasma of NIH-III mouse xenografted with human HCT116 cells at 2.20 mmol/kg, iv administered as single dose by HPLC analysis. The following applies: 2.2 mmol/kg. In kind it is ADME, organism-based. Put shortly: (§2)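 Female NIH-III mice bearing subcutaneous HCT116 tumors (10^6 cells; ~300 mm3) got a single i.v. dose at the MAD or 75% of the MTD. Vehicle was saline with 1% DMSO, or saline with 2 equivalents of NaHCO3 for the phosphates. Plasma and tumor were sampled at multiple times by cardiac puncture and excision, drug was measured by HPLC, and Tmax came from noncompartmental analysis.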
On the technique in general: In xenograft studies the graft and the host belong to different species.

Data set [20] can be described thus: Cmax in tumor of NIH-III mouse xenografted with human HCT116 cells at 2.20 mmol/kg, iv administered as single dose by HPLC analysis. The following applies: in vivo. On the set-up: dose 2.2 mmol/kg, route intravenous. The class given is ADME, organism-based, Neoplasm. In outline: as §1
Data set [21] in a line: Tmax in tumor of NIH-III mouse xenografted with human HCT116 cells at 2.20 mmol/kg, iv administered as single dose by HPLC analysis. In kind it is ADME, organism-based, Neoplasm. The following applies: 2.2 mmol/kg. In outline:
as §2

The subject of data set [22] is HCT-116. Put plainly: In vivo hypoxia radiosensitization activity in human HCT116 cells xenografted in NIH-III mouse assessed as survival ratio by measuring ratio of cell survival with 12.5 Gy radiation in absence to presence of compound at 2.20 mmol/kg, iv pretreated as single dose for 10 mins followed by irradiation measured after 18 hrs by excision assay. In kind it is functional.

A short description of data set [23]: Electrophilicity of the compound in pH 7 phosphate buffer assessed as one-electron reduction potential. In outline:
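The one-electron reduction potential was set by pulse radiolysis equilibria at pH 7.0 (2.5 mM phosphate), established within 20 µs against benzylviologen, methylviologen or triquat. ΔE came from equilibrium constants via the Nernst equation, at three concentration ratios and 22 ± 2 °C.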

The test system of data set [24] is Mus musculus. Put plainly: Toxicity in NIH-III mouse xenografted with human HCT116 cells assessed as change in body weight with 12.5 Gy radiation at 2.20 mmol/kg, iv administered as single dose. The following applies: in vivo.

On to `O=[N+]([O-])c1cncn1CS(=O)(=O)NCCO`, for which the concentration in solution in [1] (solubility) came to 23.7 mM (≈ 5.93 mg/mL). This molecule also showed an IC50 with HCT-116 [2] of 2300 µM. Besides, the “Ratio IC50” value in the data set with HCT-116 [3] is 4. In addition, the Ratio in the data set with HCT-116 [4] came out at 181; in the data set on HCT-116 [5] it was 1.81; in the data set on HCT-116 [7] it was 114. For the same molecule, the “fold change (FC)” value was found to be 1.28 in the data set on HCT-116 [6] and 14.8 in the data set on HCT-116 [8]. Besides, the Activity result in the data set with HCT-116 [9] is given as “Non-Toxic”.
In the case of `O=[N+]([O-])c1cncn1CCS(=O)(=O)NCCO`, the concentration in solution in data set [1] (solubility) came to 69.3 mM (≈ 18.3 mg/mL). For the same molecule, in the data set on HCT-116 [2], the IC50 is 5300 µM. The “Ratio IC50” value in the data set with HCT-116 [3] is given as 2. The values for the Ratio with HCT-116 [4], in the data set on HCT-116 [10] and in the data set with HCT-116 [12] were 282, 1.81 and 163, respectively. Further, the “fold change (FC)” value in the data set with HCT-116 [11] is 1.23; with HCT-116 [13], 12.1. Moreover, the Activity result with HCT-116 [9] is “Non-Toxic”.
Turning to `O=C(Cn1ccnc1[N+](=O)[O-])NCCO` [ETANIDAZOLE], the solubility in [1] was above 200 mM. This molecule also returned an IC50 in the data set with HCT-116 [2] of 1000 µM. In the data set with HCT-116 [3], the “Ratio IC50” value was found to be 19. The Ratio with HCT-116 [14] is reported as 1.339; in the data set on HCT-116 [4] it was 7; in the data set with HCT-116 [16] it was 4.6; with HCT-116 [22], 8. Besides, the “fold change (FC)” value in the data set on HCT-116 [15] was 0.95; in the data set with HCT-116 [17] it was 0.75. The Drug uptake in the data set on Mus musculus [18] was found to be 2.2 mmol/kg. For the same molecule, the results for the Cmax (with Plasma; in data set [20]) were 3640 µM and 800 µM, respectively. For the same molecule, the Tmax in data set [19] and in data set [21] was 5 min in each case. Besides, the Activity is -388 mV in data set [23], “Non-Toxic” in the data set with HCT-116 [9] and “Non-Toxic” in the data set with Mus musculus [24].
